# In ChEMBL document CHEMBL4732226, “Discovery of a potent G-protein-coupled receptor 119 agonist for the treatment of type 2 diabetes” (Bioorg Med Chem, 2021):
# Key:
# [1] = tested on: Mus musculus; test: Antidiabetic activity in po dosed db/db mouse assessed as reduction in blood glucose level administered up to 14 days pretreated for 30 mins followed by glucose-stimulation and measured up to 120 mins by OGTT method relative to control; format: functional, organism-based; conditions: dose 1-50 mg/kg, time day <=14
# In short: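 Male db/db mice dosed orally once daily for 14 days at 1 to 50 mg/kg. Oral glucose 2 g/kg given 30 min after dosing, then blood glucose followed for 0–120 min. Glucose AUC determined on day 1 and day 14; mean ± s.e.m.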
# [2] = tested on: Mus musculus; test: Antidiabetic activity in glucose-stimulated db/db mouse assessed as increase in GLP-1 level secretion at 50 mg/kg, po after 10 mins; format: functional
# In short: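 Male db/db mice received a single oral dose of 50 mg/kg, followed by a glucose load. Plasma active GLP-1 measured in pg/ml at 10 min after glucose.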
# [3] = Tmax in Wistar rat at 10 mg/kg, po up to 24 hrs; format: ADME, organism-based; conditions: in vivo
# In short: (§1)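 Single oral dose at 10 mg/kg given to male Wistar rats and to Beagle dogs; bioavailability also determined in both species.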
# [4] = Tmax in Beagle dog at 10 mg/kg, po up to 24 hrs; format: ADME, organism-based, Canis lupus familiaris; conditions: in vivo; in short: as §1
# [5] = Cmax in Wistar rat at 10 mg/kg, po up to 24 hrs; format: ADME, organism-based; design: route oral, dose 10 mg/kg, time <=24; conditions: in vivo; in short: as §1
# [6] = Cmax in Beagle dog at 10 mg/kg, po up to 24 hrs; format: ADME, organism-based, Canis lupus familiaris; design: route oral, dose 10 mg/kg, time <=24; conditions: in vivo; in short: as §1
# [7] = Half life in Beagle dog at 10 mg/kg, po up to 24 hrs; format: ADME, organism-based, Canis lupus familiaris; conditions: in vivo; in short: as §1
# [8] = Elimination rate constant in Wistar rat at 10 mg/kg, po up to 24 hrs; format: ADME, organism-based; conditions: in vivo; in short: as §1
# [9] = AUC(0 to infinity) in Wistar rat at 10 mg/kg, po up to 24 hrs; format: ADME, organism-based; design: route oral, dose 10 mg/kg, time <=24; conditions: in vivo; in short: as §1
# [10] = Toxicity in female Wistar rat assessed as ratio of heart to body weight at 400 mg/kg, po after 28 days (reference value: 0.38 +/- 0.037); format: organism-based; conditions: in vivo, 672 h, time 28 day
# [11] = Toxicity in male Wistar rat assessed as ratio of liver to body weight at 200 mg/kg, po after 28 days (reference value: 3.142 +/- 0.231); format: organism-based; conditions: in vivo, 672 h, time 28 day
# [12] = Toxicity in male Wistar rat assessed as ratio of kidney to body weight at 200 mg/kg, po after 28 days (reference value: 0.787 +/- 0.078); format: organism-based; conditions: in vivo, 672 h, time 28 day
# [13] = Toxicity in female Wistar rat assessed as ratio of kidney to body weight at 100 mg/kg, po after 28 days (reference value: 0.801 +/- 0.071); format: organism-based; conditions: in vivo, 672 h, time 28 day
# [14] = Toxicity in male Wistar rat assessed as ratio of spleen to body weight at 100 mg/kg, po after 28 days (reference value: 0.206 +/- 0.026); format: organism-based; conditions: in vivo, 672 h, time 28 day
# [15] = Toxicity in male Wistar rat assessed as ratio of brain to body weight at 400 mg/kg, po after 28 days (reference value: 0.766 +/- 0.038); format: organism-based; conditions: in vivo, 672 h, time 28 day
# [16] = Toxicity in female Wistar rat assessed as ratio of brain to body weight at 100 mg/kg, po after 28 days (reference value: 1.1 +/- 0.078); format: organism-based; conditions: in vivo, 672 h, time 28 day
# [17] = Toxicity in female Wistar rat assessed as ratio of ovaries to body weight at 100 mg/kg, po after 28 days (reference value: 0.091 +/- 0.009); format: organism-based; conditions: in vivo, 672 h, time 28 day
# [18] = Toxicity in male Wistar rat assessed as ratio of epididymides to body weight at 200 mg/kg, po after 28 days (reference value: 0.361 +/- 0.028); format: organism-based; conditions: in vivo, 672 h, time 28 day
# [19] = Toxicity in female Wistar rat assessed as ratio of uterus to body weight at 400 mg/kg, po after 28 days (reference value: 0.335 +/- 0.108); format: organism-based; conditions: in vivo, 672 h, time 28 day
# [20] = Toxicity in male Wistar rat assessed as ratio of thymus to body weight at 200 mg/kg, po after 28 days (reference value: 0.148 +/- 0.023); format: organism-based; conditions: in vivo, 672 h, time 28 day
# [21] = Toxicity in female Wistar rat assessed as ratio of thymus to body weight at 100 mg/kg, po after 28 days (reference value: 0.260 +/- 0.025); format: organism-based; conditions: in vivo, 672 h, time 28 day
# [22] = Toxicity in female Wistar rat assessed as ratio of thymus to body weight at 200 mg/kg, po after 28 days (reference value: 0.260 +/- 0.025); format: organism-based; conditions: in vivo, 672 h, time 28 day
# [23] = Toxicity in male Wistar rat assessed as globulin level at 400 mg/kg, po after 28 days (reference value: 2.62 +/- 0.12 g/dl); format: organism-based; conditions: in vivo, 672 h, time 28 day
# [24] = Toxicity in female Wistar rat assessed as globulin level at 200 mg/kg, po after 28 days (reference value: 2.44 +/- 0.18 g/dl); format: organism-based; conditions: in vivo, 672 h, time 28 day
# [25] = Toxicity in male Wistar rat assessed as glucose level at 200 mg/kg, po after 28 days (reference value: 89.02 +/- 13.41 mg/dl); format: organism-based; conditions: in vivo, 672 h, time 28 day
# [26] = Toxicity in male Wistar rat assessed as ALP level at 200 mg/kg, po after 28 days (reference value: 174.77 +/- 25.42 U/L); format: organism-based; conditions: in vivo, 672 h, time 28 day
# [27] = Toxicity in female Wistar rat assessed as ALP level at 100 mg/kg, po after 28 days (reference value: 100.14 +/- 21.98 U/L); format: organism-based; conditions: in vivo, 672 h, time 28 day
# [28] = Toxicity in male Wistar rat assessed as albumin level at 100 mg/kg, po after 28 days (reference value: 3.56 +/- 0.08 g.dl); format: organism-based; conditions: in vivo, 672 h, time 28 day
# [29] = Toxicity in female Wistar rat assessed as albumin level at 100 mg/kg, po after 28 days (reference value: 3.57 +/- 0.14 g.dl); format: organism-based; conditions: in vivo, 672 h, time 28 day
# [30] = Toxicity in male Wistar rat assessed as urea level at 200 mg/kg, po after 28 days (reference value: 58.14 +/- 9.13 mg/dl); format: organism-based; conditions: in vivo, 672 h, time 28 day
# [31] = Toxicity in male Wistar rat assessed as urea level at 400 mg/kg, po after 28 days (reference value: 58.14 +/- 9.13 mg/dl); format: organism-based; conditions: in vivo, 672 h, time 28 day
# [32] = Toxicity in female Wistar rat assessed as urea level at 200 mg/kg, po after 28 days (reference value: 48.09 +/- 5.3 mg/dl); format: organism-based; conditions: in vivo, 672 h, time 28 day
# [33] = Toxicity in female Wistar rat assessed as mortality up to 400 mg/kg, po after 28 days; format: organism-based; conditions: in vivo, 672 h, time 28 day
# In short: (§2)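 Repeated-dose oral toxicity by gavage in Wistar rats, 10 males and 10 females per group, given 100, 200 or 400 mg/kg once daily for 28 days. Endpoints were clinical signs, mortality, neurobehaviour, food intake, ophthalmic examination and body weight. Animals were sacrificed on day 29 for blood biochemistry, organ-to-body weight ratios and histopathology.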
# [34] = Toxicity in female Wistar rat assessed as ophthalmic examination at 400 mg/kg, po after 28 days; format: organism-based; conditions: in vivo, 672 h, time 28 day; in short: as §2
# [35] = Toxicity in female po dosed Wistar rat after 28 days; format: organism-based; conditions: in vivo, time 28 day
# In short: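 Repeated-dose oral gavage study in Wistar rats, 10 per sex per group, at 100, 200 and 400 mg/kg once daily for 28 days. Clinical signs, mortality, neurobehaviour, food intake, body weight and ophthalmic examination were monitored, followed by blood biochemistry, organ weights and histopathology on day 29.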
smiles,measurement,setting,value
Cc1c(Oc2cccc(/C=C3\SC(=O)NC3=O)c2)ncnc1OC1CCN(C(=O)OC(C)(C)C)CC1,Activity,[1],Dose-dependent effect
same,fold change (FC),[2],2.6
same,Tmax,[3],1.5 h
same,Tmax,[4],3 h
same,Cmax,[5],256 ng/mL
same,Cmax,[6],1050 ng/mL
same,half-life,[7],19.3 h
same,k el at 24 h,[8],1.94e-05 s⁻¹
same,AUC(0-inf),[9],1900 ng·h/mL
same,Ratio,[10],0.367
same,Ratio,[11],3.304
same,Ratio,[12],0.847
same,Ratio,[13],0.875
same,Ratio,[14],0.222
same,Ratio,[15],0.809
same,Ratio,[16],1.103
same,Ratio,[17],0.089
same,Ratio,[18],0.406
same,Ratio,[19],0.429
same,Ratio,[20],0.175
same,Ratio,[21],0.241
same,Ratio,[22],0.257
same,Activity,[23],2.53 g/dL
same,Activity,[24],2.42 g/dL
same,Activity,[25],75.19 mg/dL
same,Activity,[26],164.68 U/L
same,Activity,[27],103.72 U/L
same,Activity,[28],3.47 g/dL
same,Activity,[29],3.59 g/dL
same,Activity,[30],55.62 mg/dL
same,Activity,[31],51.15 mg/dL
same,Activity,[32],46.42 mg/dL
same,Activity,[33],Non-Toxic
same,Activity,[34],Non-Toxic
same,NOAEL at 672 h,[35],> 400 mg/kg
